The values that follow come from ChEMBL document CHEMBL4351015, “Design, synthesis and biological evaluation of 3-(imidazo[1,2-a]pyrazin-3-ylethynyl)-2-methylbenzamides as potent and selective pan-tropomyosin receptor kinase (TRK) inhibitors” (Eur J Med Chem, 2019).

Structures are written as SMILES.

In general, inhibition refers to the share of the control response that was lost under treatment. Usually IC50 stands for the concentration needed to halve the response being measured.

A short description of data set [1]: Ratio of drug concentration in brain to blood of Sprague-Dawley rat at 25 mg/kg, po administered via gavage incubated for 2 hrs by LC/MS-MS analysis. The class given is ADME, organism-based. The note with it: brain and blood, read-out: BBR.
The test system of data set [2] is SH-SY5Y. As to the kind of experiment: Inhibition of BDNF-induced cell invasion in human SH-SY5Y cells transfected with TrkB (unknown origin) at 40 nM incubated for 24 hrs by crystal violet staining microscopy-based matrigel assay relative to control. The class given is functional. The method in brief: (§1)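 Invasion through Matrigel chambers: 1.5 X 10⁶ SH-SY5Y-TrkB cells in FBS-free medium with 0, 8, 40 or 200 nM compound were placed on top. Complete medium with or without BDNF 10 ng/mL went below. After 24 h at 37 °C, cells were fixed in methanol and stained with 0.25% crystal violet, and top-surface cells were removed. Six random fields were counted at 200X; mean of three independent experiments.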

Data set [3] concerns the target T1, BDNF/NT-3 growth factors receptor (Homo sapiens, UniProt Q16620). The data set can be described thus: Inhibition of BDNF-induced TrkB (unknown origin) activation transfected in human SH-SY5Y cells assessed as decrease in Erk phosphorylation incubated for 6 hrs followed by BDNF addition further incubated for 30 mins by Western blot analysis. The class given is cell-based. The method in brief: (§2)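 SH-SY5Y-TrkB stable transfectants were pretreated with 0–2.0 µM compound for 6 h, then given BDNF 10 ng/mL or none for 30 min. Lysates were run on 8–12% SDS-PAGE, blotted to PVDF and blocked in 5% BSA. Primary antibodies were applied overnight at 4 °C, then HRP secondary, with ECL detection. Phospho and total TrkB, PLC-γ1, Akt (Ser473, Thr308) and Erk were probed, with GAPDH as control.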
A general note: In western blotting, separated proteins are transferred to a membrane and probed.
Target sequence in this assay (Q16620 32-822 limits assumed): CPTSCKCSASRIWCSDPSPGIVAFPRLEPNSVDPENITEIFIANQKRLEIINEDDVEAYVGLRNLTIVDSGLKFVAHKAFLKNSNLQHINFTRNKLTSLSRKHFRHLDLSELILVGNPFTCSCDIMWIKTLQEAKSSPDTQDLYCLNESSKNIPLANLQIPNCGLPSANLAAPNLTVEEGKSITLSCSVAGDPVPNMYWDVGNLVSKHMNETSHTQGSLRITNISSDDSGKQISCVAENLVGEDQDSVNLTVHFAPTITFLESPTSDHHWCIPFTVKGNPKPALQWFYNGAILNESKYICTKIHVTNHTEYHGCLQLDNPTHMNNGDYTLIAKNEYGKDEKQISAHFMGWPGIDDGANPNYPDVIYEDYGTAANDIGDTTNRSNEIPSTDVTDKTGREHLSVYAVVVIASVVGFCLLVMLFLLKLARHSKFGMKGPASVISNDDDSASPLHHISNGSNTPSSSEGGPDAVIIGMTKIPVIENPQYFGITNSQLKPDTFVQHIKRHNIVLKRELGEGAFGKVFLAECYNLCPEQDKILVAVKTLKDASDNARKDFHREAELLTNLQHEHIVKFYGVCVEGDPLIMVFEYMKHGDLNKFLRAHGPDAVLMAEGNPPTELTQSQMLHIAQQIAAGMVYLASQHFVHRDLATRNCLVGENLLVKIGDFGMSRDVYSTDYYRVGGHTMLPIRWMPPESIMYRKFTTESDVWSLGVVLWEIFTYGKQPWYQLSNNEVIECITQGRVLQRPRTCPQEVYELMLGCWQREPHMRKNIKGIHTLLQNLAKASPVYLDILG

Data set [4] can be described thus: Drug concentration in Sprague-Dawley rat brain at 25 mg/kg, po administered via gavage incubated for 0.5 hrs by LC/MS-MS analysis. The class given is ADME, organism-based. The note with it: read-out: Ct.
A short description of data set [5]: Plasma concentration in Sprague-Dawley rat at 25 mg/kg, po administered via gavage incubated for 0.5 hrs by LC/MS-MS analysis. The class given is ADME, organism-based.
The subject of data set [6] is SH-SY5Y. As to the kind of experiment: Inhibition of cell migration in human SH-SY5Y cells transfected with TrkB (unknown origin) assessed as reduction in BDNF-induced wound closure at 8 nM incubated for 24 hrs by bright field microscopy relative to control. It counts as functional. The method in brief: (§3)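 SH-SY5Y-TrkB monolayers were grown to near confluence and scratched with a pipette tip, then washed with PBS. Cells were incubated 24 h in MEM/F-12 with 2% FBS, with or without BDNF 10 ng/mL and with compound. Three random fields were imaged by bright-field microscopy and % wound closure was measured. Run three times, each in triplicate.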

The target in data set [7] is T1, BDNF/NT-3 growth factors receptor. The data set can be described thus: Inhibition of BDNF-induced TrkB (unknown origin) activation transfected in human SH-SY5Y cells assessed as decrease in Akt phosphorylation at Thr308 residue incubated for 6 hrs followed by BDNF addition further incubated for 30 mins by Western blot analysis. It counts as cell-based. The method in brief: as §2
Target sequence in this assay (Q16620 32-822 limits assumed): as above

The test system of data set [8] is SH-SY5Y. As to the kind of experiment: Inhibition of BDNF-induced cell invasion in human SH-SY5Y cells transfected with TrkB (unknown origin) incubated for 24 hrs by crystal violet staining microscopy-based matrigel assay. It counts as functional. The method in brief:
as §1

Data set [9] concerns the target T1, BDNF/NT-3 growth factors receptor. As to the kind of experiment: Inhibition of TrkB (unknown origin) transfected in human SH-SY5Y cells assessed as decrease in BDNF-induced TrkB phosphorylation at >=16 nM incubated for 6 hrs followed by BDNF addition further incubated for 30 mins by Western blot analysis. The class given is cell-based. The method in brief: as §2
Target sequence in this assay (Q16620 32-822 limits assumed): as above

Data set [10] deals with SH-SY5Y. As to the kind of experiment: Inhibition of BDNF-induced cell invasion in human SH-SY5Y cells transfected with TrkB (unknown origin) at 8 nM incubated for 24 hrs by crystal violet staining microscopy-based matrigel assay relative to control. It counts as functional. The method in brief: as §1
A short description of data set [11]: Plasma concentration in Sprague-Dawley rat at 25 mg/kg, po administered via gavage incubated for 8 hrs by LC/MS-MS analysis. It counts as ADME, organism-based.
Data set [12] deals with T1, BDNF/NT-3 growth factors receptor. As to the kind of experiment: Inhibition of TrkB (unknown origin) transfected in human SH-SY5Y cells assessed as decrease in BDNF-induced TrkB phosphorylation incubated for 6 hrs followed by BDNF addition further incubated for 30 mins by Western blot analysis. It counts as cell-based. The method in brief: as §2
Target sequence in this assay (Q16620 32-822 limits assumed): as above
Data set [13] has as its system SH-SY5Y. As to the kind of experiment: Inhibition of BDNF-induced cell invasion in human SH-SY5Y cells transfected with TrkB (unknown origin) at 200 nM incubated for 24 hrs by crystal violet staining microscopy-based matrigel assay relative to control. The class given is functional. The method in brief:
as §1

Data set [14] is described as follows: Effect on ERK phosphorylation in BDNF-induced human SH-SY5Y cells up to 2 uM preincubated for 6 hrs followed by BDNF addition and measured after 30 mins by Western blot analysis. The class given is cell-based. Conditions: 0.5 h; call rule not given here.
Data set [15] is described as follows: Drug concentration in Sprague-Dawley rat brain at 25 mg/kg, po administered via gavage incubated for 8 hrs by LC/MS-MS analysis. The class given is ADME, organism-based. The note with it: read-out: Ct.
The subject of data set [16] is SH-SY5Y. The data set can be described thus: Inhibition of BDNF-induced cell migration in human SH-SY5Y cells transfected with TrkB (unknown origin) at 200 nM incubated for 24 hrs by crystal violet staining microscopy based transwell assay relative to control. It counts as functional. The method in brief: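 Transwell migration: 1.5 X 10⁶ SH-SY5Y-TrkB cells in FBS-free medium containing 0, 8, 40 or 200 nM compound went in the top chamber. The bottom chamber held complete medium with or without BDNF 10 ng/mL. After 24 h at 37 °C, cells were methanol-fixed and stained with 0.25% crystal violet, and non-migrated cells were removed. Cells were counted in six random fields at 200X; mean of three independent experiments.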

Data set [17] concerns the target T1, BDNF/NT-3 growth factors receptor. The data set can be described thus: Inhibition of BDNF-induced TrkB (unknown origin) activation transfected in human SH-SY5Y cells assessed as decrease in PLCgamma1 phosphorylation incubated for 6 hrs followed by BDNF addition further incubated for 30 mins by Western blot analysis. It counts as cell-based. The method in brief: as §2
Target sequence in this assay (Q16620 32-822 limits assumed): as above

For data set [18], the target named is RAC-alpha serine/threonine-protein kinase (Homo sapiens, UniProt P31749). As to the kind of experiment: Effect on ATK phosphorylation in BDNF-induced human SH-SY5Y cells up to 2 uM preincubated for 6 hrs followed by BDNF addition and measured after 30 mins by Western blot analysis. The class given is cell-based. The note with it: 0.5 h.
The nature of data set [19]: Ratio of drug concentration in brain to blood of Sprague-Dawley rat at 25 mg/kg, po administered via gavage incubated for 8 hrs by LC/MS-MS analysis. The class given is ADME, organism-based. The note with it: brain and blood, read-out: BBR.
The target in data set [20] is T1, BDNF/NT-3 growth factors receptor. The data set can be described thus: Inhibition of recombinant human His-tagged TrkB catalytic domain (526 to 838 residues) expressed in baculovirus expression system using tyr 01 as substrate incubated for 1 hr by Z'-Lyte assay.
Target sequence in this assay (Q16620 whole entry): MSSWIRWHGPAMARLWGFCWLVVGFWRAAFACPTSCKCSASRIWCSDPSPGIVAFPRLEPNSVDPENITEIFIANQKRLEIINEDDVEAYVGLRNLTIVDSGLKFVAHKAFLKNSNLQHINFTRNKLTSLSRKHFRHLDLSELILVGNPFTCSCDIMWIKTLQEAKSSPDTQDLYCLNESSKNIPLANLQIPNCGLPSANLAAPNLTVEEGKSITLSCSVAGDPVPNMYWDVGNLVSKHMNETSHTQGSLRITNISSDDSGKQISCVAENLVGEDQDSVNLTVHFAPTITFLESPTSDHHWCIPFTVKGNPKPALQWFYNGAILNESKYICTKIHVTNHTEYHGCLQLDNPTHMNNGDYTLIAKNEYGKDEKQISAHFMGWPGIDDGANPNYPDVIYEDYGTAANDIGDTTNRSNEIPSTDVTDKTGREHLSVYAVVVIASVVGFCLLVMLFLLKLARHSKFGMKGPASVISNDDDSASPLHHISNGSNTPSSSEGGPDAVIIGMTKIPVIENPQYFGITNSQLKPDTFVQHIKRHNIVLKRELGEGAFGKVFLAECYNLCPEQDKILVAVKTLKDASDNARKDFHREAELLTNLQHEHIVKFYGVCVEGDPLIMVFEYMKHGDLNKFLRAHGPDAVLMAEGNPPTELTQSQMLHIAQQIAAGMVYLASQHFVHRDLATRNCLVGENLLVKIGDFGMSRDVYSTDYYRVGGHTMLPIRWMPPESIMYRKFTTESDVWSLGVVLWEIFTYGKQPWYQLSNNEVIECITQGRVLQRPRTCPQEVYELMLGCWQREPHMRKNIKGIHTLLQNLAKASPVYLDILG
Data set [21] relates to SH-SY5Y. The data set can be described thus: Inhibition of cell migration in human SH-SY5Y cells transfected with TrkB (unknown origin) assessed as reduction in BDNF-induced wound closure at 200 nM incubated for 24 hrs by bright field microscopy relative to control. It counts as functional. The method in brief: as §3
Data set [22] in a line: Drug concentration in Sprague-Dawley rat brain at 25 mg/kg, po administered via gavage incubated for 2 hrs by LC/MS-MS analysis. It counts as ADME, organism-based. Conditions: read-out: Ct.
In data set [23] the target is High affinity nerve growth factor receptor (Homo sapiens, UniProt P04629). As to the kind of experiment: Inhibition of recombinant human His-tagged TrkA catalytic domain (441 to 796 residues) expressed in baculovirus expression system using tyr 01 as substrate incubated for 1 hr by Z'-Lyte assay.
Sequence of High affinity nerve growth factor receptor (P04629 whole entry, the tested form may be a part): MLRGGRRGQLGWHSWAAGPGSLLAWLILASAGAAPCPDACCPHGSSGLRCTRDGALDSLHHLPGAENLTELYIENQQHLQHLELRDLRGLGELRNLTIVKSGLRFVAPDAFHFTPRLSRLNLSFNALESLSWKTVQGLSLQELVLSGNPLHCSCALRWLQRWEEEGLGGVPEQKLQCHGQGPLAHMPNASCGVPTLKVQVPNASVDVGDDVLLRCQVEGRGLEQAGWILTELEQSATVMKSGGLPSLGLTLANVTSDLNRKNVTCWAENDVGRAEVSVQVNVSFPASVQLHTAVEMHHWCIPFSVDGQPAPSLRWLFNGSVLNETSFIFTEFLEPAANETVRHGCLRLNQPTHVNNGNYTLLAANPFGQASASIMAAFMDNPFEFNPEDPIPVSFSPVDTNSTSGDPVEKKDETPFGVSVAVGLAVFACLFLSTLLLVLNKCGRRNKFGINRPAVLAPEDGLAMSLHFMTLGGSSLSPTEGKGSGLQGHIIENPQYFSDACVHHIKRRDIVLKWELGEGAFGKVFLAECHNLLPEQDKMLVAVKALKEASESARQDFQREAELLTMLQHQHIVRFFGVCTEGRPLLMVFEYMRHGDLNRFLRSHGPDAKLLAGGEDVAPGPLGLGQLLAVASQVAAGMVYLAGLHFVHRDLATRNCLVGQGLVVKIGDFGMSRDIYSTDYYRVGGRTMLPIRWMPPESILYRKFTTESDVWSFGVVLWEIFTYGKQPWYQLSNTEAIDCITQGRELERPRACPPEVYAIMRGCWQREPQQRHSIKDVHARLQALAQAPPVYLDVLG

Sequence of RAC-alpha serine/threonine-protein kinase (P31749 whole entry): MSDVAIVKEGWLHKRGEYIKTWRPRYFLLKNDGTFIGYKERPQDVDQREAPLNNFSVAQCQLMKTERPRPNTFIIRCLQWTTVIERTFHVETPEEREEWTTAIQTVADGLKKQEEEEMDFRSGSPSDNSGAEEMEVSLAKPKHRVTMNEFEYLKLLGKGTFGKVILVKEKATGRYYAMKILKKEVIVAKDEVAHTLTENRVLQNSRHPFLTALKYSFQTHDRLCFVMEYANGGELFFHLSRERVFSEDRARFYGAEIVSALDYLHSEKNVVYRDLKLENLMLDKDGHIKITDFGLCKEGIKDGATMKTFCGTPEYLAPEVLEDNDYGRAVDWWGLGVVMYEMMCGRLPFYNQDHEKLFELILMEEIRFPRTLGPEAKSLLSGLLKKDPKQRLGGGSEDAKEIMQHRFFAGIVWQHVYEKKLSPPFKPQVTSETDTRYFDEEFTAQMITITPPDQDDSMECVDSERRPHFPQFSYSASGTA

With `Cc1c(C#Cc2cnc3cnc(-c4ccc(N)cc4)cn23)cccc1C(=O)Nc1cc(CN2CCN(C)CC2)cc(C(C)C)c1`, the Kp at 2 h in data set [1] is 6. In [2], testing at 0.04 µM gave an inhibition of 61.9%. The inhibition result in data set [3] was “Dose-dependent effect”; in data set [7], “Dose-dependent effect”; in data set [8], “Dose-dependent effect”; in data set [9], 100%; in data set [12] it was “Dose-dependent effect”; in [17], “Dose-dependent effect”. Further, the concentration at 0.5 h in data set [4] was 0.078 ng/mL; in data set [5] it was 7.33 ng/mL. Besides, the results for the inhibition at 0.008 µM in data set [6] and in [10] were 50.1% and 9.1%, respectively. Moreover, the concentration at 8 h in data set [11] came to 6.52 ng/mL; in data set [15], 0.09 ng/mL. For the same molecule, the inhibition at 0.2 µM in data set [13] is 85.5%; in data set [16], 82%; in [21], 77.5%. Moreover, the Activity entry in data set [14] and in [18] was “Not Active” in each case. The Kp at 8 h in data set [19] was found to be 8.3. The figures for the IC50 in [20] and in [23] were 10.5 nM and 2.65 nM, respectively. Moreover, in data set [22], the concentration at 2 h came out at 0.355 ng/mL.
